Results from article PMC11682233 (Scientific Reports, 2024).

Tests used:
[1] = system: non-phosphorylated β-catenin; test: Western immunoblotting of Wnt signaling proteins in SUNE6-10B cells; assay type: cell-based; conditions: IC50 dose, 48 h
Summary of the method: (§1)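 Lysates spun at 12,000 × g, 10 min, 4 °C; Bradford assay. 10% SDS-PAGE, nitrocellulose transfer, 5% BSA block 1 h, primary antibody overnight at 4 °C, HRP secondary 1 h at room temperature, ECL detection. Band densities normalised to β-actin, expressed relative to untreated control.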

[2] = system: non-phosphorylated β-catenin; test: Western immunoblotting of Wnt signaling proteins in SUNE5-8F cells; assay type: cell-based; conditions: IC25 and IC50 doses, 48 h
Summary of the method: as §1

SUNE5-8F = test: Clonogenic; assay type: cell-based
[3] = target: T1, FZD10 recombinant proteoliposome (Homo sapiens, UniProt Q9ULW2); test: STD-NMR; assay type: binding; conditions: 230 nM protein, 0.3–1.5 µM ligand, D2O, 298 K
T1 sequence (Q9ULW2 21-581): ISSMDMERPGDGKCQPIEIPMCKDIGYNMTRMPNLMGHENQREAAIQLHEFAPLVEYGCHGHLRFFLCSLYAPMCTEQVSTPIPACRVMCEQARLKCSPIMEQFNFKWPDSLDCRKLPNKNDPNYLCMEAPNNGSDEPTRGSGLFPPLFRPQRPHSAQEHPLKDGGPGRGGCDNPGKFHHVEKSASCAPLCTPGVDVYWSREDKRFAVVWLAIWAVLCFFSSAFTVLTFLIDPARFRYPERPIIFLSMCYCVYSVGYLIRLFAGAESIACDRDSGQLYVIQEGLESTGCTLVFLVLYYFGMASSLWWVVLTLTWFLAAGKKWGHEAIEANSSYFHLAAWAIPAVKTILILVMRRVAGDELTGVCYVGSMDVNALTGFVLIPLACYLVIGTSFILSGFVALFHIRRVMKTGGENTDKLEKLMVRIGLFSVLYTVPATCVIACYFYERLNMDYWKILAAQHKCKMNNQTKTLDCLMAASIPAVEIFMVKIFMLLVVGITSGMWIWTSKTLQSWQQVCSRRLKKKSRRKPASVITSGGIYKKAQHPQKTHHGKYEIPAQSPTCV
Summary of the method: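 STD-NMR at 600 MHz on a cryoprobe-equipped spectrometer, with the residual D2O peak (δH 4.70) as chemical shift reference. 1H spectral width 9600 Hz, 30° pulse angle, 2.5 s recycle delay, 8 scans.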

phosphorylated LRP6 [4] = test: Western immunoblotting of Wnt signaling proteins in SUNE5-8F cells; assay type: cell-based; conditions: IC25 and IC50 doses, 48 h
Summary of the method: as §1

NPC cells = test: Preliminary NPC cytotoxicity screening; assay type: cell-based; conditions: MTT, 48 h
Summary of the method: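 3,000 NPC cells per well, plated 24 h, then given fresh medium with test compound at 0.1, 1, 10 or 100 µM for 48 h; cisplatin served as positive control. MTT at 0.5 mg/mL final in RPMI for 3 h at 37 °C. Formazan dissolved in DMSO, absorbance read at 540 nm. Run in triplicate; t-test, p < 0.05 significant.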

SUNE6-10B = test: Clonogenic; assay type: cell-based
phosphorylated LRP6 [5] = test: Western immunoblotting of Wnt signaling proteins in SUNE6-10B cells; assay type: cell-based; conditions: IC50 dose, 48 h
Summary of the method: as §1

[6] = IC50 dose (rilpivirine 4 µM, doxazosin 14 µM, nicergoline 40 µM)
[7] = IC25 dose (rilpivirine 2 µM, doxazosin 7 µM, nicergoline 20 µM)
[8] = IC25 dose (doxazosin 7 µM, nicergoline 20 µM)

| STD signals (binding to FZD10) [3] | SMILES | expression level of active β-catenin [1] | expression of active β-catenin (non-phosphorylated β-catenin) [2] | colony formation (SUNE5-8F; 8 µM) | expression of phosphorylated LRP6 (phosphorylated LRP6 [4]) | 50% inhibition cutoff at 100 µM (NPC cells) | colony formation (SUNE6-10B; [6]) | colony formation (SUNE5-8F; [7]) | colony formation (SUNE5-8F; [6]) | expression of phosphorylated LRP6 (phosphorylated LRP6 [5]) | colony formation (SUNE6-10B; [8]) |
| --- | --- | --- | --- | --- | --- | --- | --- | --- | --- | --- | --- |
| STD signals from H2, H3,4, and H5,6 | COc1cc2nc(N3CCN(C(=O)c4ccco4)CC3)nc(N)c2cc1OC [Prazosin] | decreased | decreased | inhibited colony formation | decreased | met the 50% inhibition cutoff at 100 µM | – | – | – | – | – |
| STD signals from H2 | Cc1cc(/C=C/C#N)cc(C)c1Nc1ccnc(Nc2ccc(C#N)cc2)n1 [Rilpivirine] | decreased | decreased | – | decreased | met the 50% inhibition cutoff at 100 µM | reduced the colony formation ability | no impact | reduced the colony formation ability | reduced | – |
| STD signals corresponding to H2 and H3 | CO[C@]12C[C@@H](COC(=O)c3cncc(Br)c3)CN(C)[C@@H]1Cc1cn(C)c3cccc2c13 [Nicergoline] | decreased | decreased | – | decreased | met the 50% inhibition cutoff at 100 µM | suppressed the colony formation | suppressed the colony formation | suppressed the colony formation | – | suppressed the colony formation |
| STD signals for H5 and H6 | COc1cc2nc(N3CCN(C(=O)C4COc5ccccc5O4)CC3)nc(N)c2cc1OC (centres unmarked) [Doxazosin] | – | decreased | – | decreased | met the 50% inhibition cutoff at 100 µM | suppressed the colony formation | suppressed the colony formation | suppressed the colony formation | – | suppressed the colony formation |
